In data set [1] the target is T1, Acyl-CoA desaturase 1 (Rattus norvegicus, UniProt P07308).
T1 sequence (P07308 whole entry): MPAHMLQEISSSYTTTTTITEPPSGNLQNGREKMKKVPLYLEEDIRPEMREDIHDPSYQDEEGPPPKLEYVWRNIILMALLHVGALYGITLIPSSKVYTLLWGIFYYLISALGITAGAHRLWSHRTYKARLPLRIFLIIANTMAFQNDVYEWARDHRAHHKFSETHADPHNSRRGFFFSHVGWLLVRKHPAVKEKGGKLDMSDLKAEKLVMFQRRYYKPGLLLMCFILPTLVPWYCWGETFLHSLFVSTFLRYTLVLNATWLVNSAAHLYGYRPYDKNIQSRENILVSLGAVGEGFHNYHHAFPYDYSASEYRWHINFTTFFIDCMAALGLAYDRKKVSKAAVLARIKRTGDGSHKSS
Kind of data set: Inhibition of rat SCD1 by rat microsomal assay. The method, boiled down:
(§1)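 Microsomal desaturase activity was measured in 100 mM Tris HCl pH 7.3 with 2 mM NADH and [9,10-3H]stearoyl-CoA for 15 min at room temperature. The reaction was stopped on ice with trichloroacetic acid, then passed through activated charcoal, and tritium in the filtrate was counted. Compounds were tested in 2% DMSO final. Percent inhibition = (total−sample)/(total−blank)×100, with the blank set by 10⁻⁴ M of a standard inhibitor.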

A short description of data set [2]: Drug level in liver in rat at 10 mg/kg measured after 6 hrs. The class given is ADME, organism-based. Details: dose 10 mg/kg. The settings on record: read-out: Drug uptake. The method, boiled down: (§2)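 Rats were given a single 10 mg/kg dose. Plasma exposure (AUC, Cmax) was determined, and drug concentrations in plasma, brain and liver were measured at 6 h post-dose. The liver/plasma ratio was taken from the 6 h levels.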

A short description of data set [3]: Ratio of drug level in liver to plasma of rat at 10 mg/kg measured after 6 hrs. The format is ADME, organism-based. Details: dose 10 mg/kg. In a few lines:
as §2

A short description of data set [4]: Plasma concentration in rat at 10 mg/kg measured after 6 hrs. The class given is ADME, organism-based. Details: dose 10 mg/kg. The method, boiled down: as §2
Data set [5] deals with Rattus norvegicus. Briefly: AUC in rat at 10 mg/kg. Details: dose 10 mg/kg. The settings on record: in vivo. The format is ADME, organism-based, Plasma. In a few lines:
as §2

Data set [6] in a line: Cmax in rat at 10 mg/kg. The class given is ADME, organism-based. Details: dose 10 mg/kg. The note with it: in vivo. The method, boiled down: as §2
The target in data set [7] is T2, Acyl-CoA desaturase 1 (Mus musculus, UniProt P13516).
T2 sequence (P13516 whole entry): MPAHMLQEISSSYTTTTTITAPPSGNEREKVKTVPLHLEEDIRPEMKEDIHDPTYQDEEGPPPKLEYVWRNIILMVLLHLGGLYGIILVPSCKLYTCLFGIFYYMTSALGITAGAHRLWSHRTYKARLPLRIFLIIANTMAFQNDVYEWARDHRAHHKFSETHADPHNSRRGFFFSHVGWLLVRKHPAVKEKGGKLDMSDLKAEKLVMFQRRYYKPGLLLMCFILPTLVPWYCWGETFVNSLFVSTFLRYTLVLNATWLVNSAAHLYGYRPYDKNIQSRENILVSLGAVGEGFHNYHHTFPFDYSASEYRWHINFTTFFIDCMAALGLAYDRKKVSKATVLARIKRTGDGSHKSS
Kind of data set: Inhibition of mouse SCD1. The method, boiled down: as §1

pIC50: −log10 of the molar value.

In data set [1], `Fc1cccc2c1CCC1(CCN(c3ccc(-c4nnc(Cc5cccnc5)o4)nn3)CC1)O2` gave a negative logarithm of the IC50 (pIC50) of 8.70.

`Cc1c(C(=O)Nc2ccn(C)n2)ncn1Cc1cccc(C(F)(F)F)c1` had a negative-log IC50 (pIC50) in data set [1] of 7.93. Compared with the last compound, the pIC50 is 0.77 log units lower.

As to `N#Cc1cnc(N2CCC3(CC2)CCN(Cc2cccc(C(F)(F)F)c2)c2ccccc2O3)s1`, the concentration at 6 h in data set [2] stood at 1510 ng/g; in data set [4], 72 ng/g. For the same compound, the Kp at 6 h in data set [3] was 20. The AUC in data set [5] stood at 383 ng·h/g. The compound also showed a peak concentration (Cmax) in data set [6] of 105 ng/g. This compound also showed a negative-log IC50 (pIC50) in data set [1] of 9.00.

In data set [5], `CNC(=O)c1cnc(N2CCC3(CC2)CCN(Cc2cccc(C(F)(F)F)c2)c2ccccc2O3)s1` showed an AUC of 0 ng·h/g. In data set [1], the negative logarithm of the IC50 (pIC50) is 8.52.

In the case of `CNC(=O)c1cnc(N2CCC3(CC2)CCN(Cc2ccc(C(C)(C)C)cc2)c2ccccc2O3)s1`, the negative logarithm of the IC50 (pIC50) in data set [1] is 8.40.

`NC(=O)c1cnc(N2CCC3(CC2)CCN(Cc2cccc(C(F)(F)F)c2)c2ccccc2O3)s1`: the concentration at 6 h in data set [2] is less than 10 ng/g. Moreover, the AUC in data set [5] was 58 ng·h/g. This compound also came in with a maximum concentration (Cmax) in data set [6] of 45 ng/g. Further, the pIC50 in data set [1] was 8.52.

The compound `O=C(O)c1ccc(N2CCC3(CC2)CCN(Cc2cccc(C(F)(F)F)c2)c2ccccc2O3)nn1` showed a negative logarithm of the IC50 (pIC50) in data set [1] of 5.33.

For `NC(=O)c1ccc(N2CCC3(CC2)CCN(Cc2cccc(C(F)(F)F)c2)c2ccccc2O3)nn1`, in data set [1], the pIC50 was 8.00.

In data set [1], `CCCNC(=O)c1ccc(N2CCC3(CC2)CCN(Cc2cccc(C(F)(F)F)c2)c2ccccc2O3)nn1` had a negative logarithm of the IC50 (pIC50) of 6.89.

As for `O=C(NCCC1CC1)c1cnc(N2CCC3(CC2)CCN(Cc2cccc(C(F)(F)F)c2)c2ccccc2O3)s1`, the pIC50 in data set [1] was 6.03. Compared with the last compound, the pIC50 is 0.86 log units lower.

In data set [1], `O=C(NCCC1CC1)c1ccc(N2CCC3(CC2)CCN(Cc2cccc(C(F)(F)F)c2)c2ccccc2O3)cc1` showed a pIC50 of 5.66.

`O=C(NCCC1CC1)c1ccc(N2CCC3(CC2)CCN(Cc2cccc(C(F)(F)F)c2)c2ccccc2O3)nc1`: the concentration at 6 h in data set [2] was less than 10 ng/g. In data set [5], this compound yielded an AUC of 23 ng·h/g. The compound also gave a Cmax in data set [6] of 45 ng/g. This compound had a negative logarithm of the IC50 (pIC50) in data set [1] of 7.92.

`O=C(NCCC1CC1)c1ccc(N2CCC3(CC2)CCN(Cc2cccc(C(F)(F)F)c2)c2ccccc2O3)nn1`: in data set [2], the concentration at 6 h is less than 10 ng/g. Moreover, the AUC in data set [5] stood at 105 ng·h/g. This compound also came in with a maximum concentration (Cmax) in data set [6] of 209 ng/g. The pIC50 in data set [1] was 8.40.

In turn, `CC(C)(C)c1ccc(CN2CCC3(CCN(c4ccc(C(=O)NCCC5CC5)nn4)CC3)Oc3ccccc32)cc1` had a pIC50 in data set [1] of 7.40.

In data set [1], `CC(C)(C)c1ccc(CC(=O)N2CCC3(CC2)CCN(CC#N)c2ccccc2O3)cc1` gave a pIC50 of 6.36.

For `CC(C)(C)c1ccc(CN2CCC3(CCN(C(=O)CNC(=O)c4cccnc4)CC3)Oc3ccccc32)cc1`, the concentration at 6 h in data set [2] was 232 ng/g; in data set [4], 18 ng/g. Also, the Kp at 6 h in data set [3] turned out to be 13. The compound also displayed an AUC in data set [5] of 341 ng·h/g. In addition, in data set [6], the peak level (Cmax) was 169 ng/g. In addition, the negative logarithm of the IC50 (pIC50) in data set [1] was 5.82.

In turn, `CC(C)(C)c1ccc(CN2CCC3(CCN(C(=O)CNC(=O)c4ccco4)CC3)Oc3ccccc32)cc1` gave a negative-log IC50 (pIC50) in data set [1] of 7.72.

In data set [1], `O=C(NCC(=O)N1CCC2(CC1)CCN(Cc1cccc(C(F)(F)F)c1)c1ccccc1O2)c1ccco1` showed a pIC50 of 6.42.

With `O=C(NCC(=O)N1CCC2(CC1)CCN(Cc1cccc(C(F)(F)F)c1)c1ccccc1O2)c1ccccc1`, the negative logarithm of the IC50 (pIC50) in data set [1] was 5.59.

`CC(=O)NCC(=O)N1CCC2(CC1)CCN(Cc1ccc(C)cc1)c1ccccc1O2` gave a pIC50 in data set [1] of 5.96. Against the preceding compound, the pIC50 is 0.37 log units higher.

As to `CCc1ccc(CN2CCC3(CCN(C(=O)CNC(C)=O)CC3)Oc3ccccc32)cc1`, the figures for the concentration at 6 h in data set [2] and in data set [4] were less than 100 ng/g and 19 ng/g, respectively. The compound also displayed an AUC in data set [5] of 1288 ng·h/g. In data set [6], this compound registered a Cmax of 579 ng/g. In addition, the pIC50 in data set [1] was 7.24.

Turning to `CC(=O)NCC(=O)N1CCC2(CC1)CCN(CCc1ccc(C(C)C)cc1)c1ccccc1O2`, the concentration at 6 h was found to be 1660 ng/g in data set [2] and 100 ng/g in data set [4]. The partition ratio (Kp) at 6 h in data set [3] was 17. In data set [5], this compound came in with an AUC of 2608 ng·h/g. The concentration in data set [6] peaked (Cmax) at 875 ng/g. In data set [1], the pIC50 is 7.38.

As for `CC(=O)NCC(=O)N1CCC2(CC1)CCN(Cc1ccc(C(C)(C)C)cc1)c1ccccc1O2`, the results for the concentration at 6 h in data set [2] and in data set [4] were 2670 ng/g and 210 ng/g, respectively. Also, in data set [3], the Kp at 6 h came out at 13. This compound displayed an AUC in data set [5] of 3464 ng·h/g. Also, in data set [6], the highest concentration (Cmax) came to 1100 ng/g. The same compound gave a pIC50 in data set [1] of 7.77.

`CC(=O)NCC(=O)N1CCC2(CC1)CCN(Cc1cccc(Cl)c1)c1ccccc1O2` showed a negative-log IC50 (pIC50) in data set [1] of 6.08.

On to `COc1cccc(CN2CCC3(CCN(C(=O)CNC(C)=O)CC3)Oc3ccccc32)c1`, for which, in data set [1], the negative-log IC50 (pIC50) was 5.74. Against the preceding compound, the pIC50 is 0.34 log units lower.

`CC(=O)NCC(=O)N1CCC2(CC1)CCN(Cc1cccc(OC(F)(F)F)c1)c1ccccc1O2` showed a pIC50 in data set [1] of 6.17.

Regarding `CC(=O)NCC(=O)N1CCC2(CC1)CCN(Cc1cccc(C(F)(F)F)c1)c1ccccc1O2`, in data set [1], the pIC50 was 7.49. Compared with the last compound, the pIC50 is 1.32 log units higher.

As for `CC(=O)NCC(=O)N1CCC2(CC1)CCN(Cc1ccc(F)cc1)c1ccccc1O2`, the negative logarithm of the IC50 (pIC50) in data set [1] is 6.34.

Turning to `CC(=O)NCC(=O)N1CCC2(CC1)CCN(Cc1ccc(Cl)cc1)c1ccccc1O2`, the pIC50 in data set [1] was less than 5.00.

Compound `CC(=O)NCC(=O)N1CCC2(CC1)CCN(Cc1ccccc1F)c1ccccc1O2` showed a pIC50 in data set [1] of less than 5.00.

`CC(=O)NCC(=O)N1CCC2(CC1)CCN(Cc1ccccc1Cl)c1ccccc1O2` had a pIC50 in data set [1] of 5.92.

Consider `CC(=O)NCC(=O)N1CCC2(CC1)CCN(Cc1ccccc1C)c1ccccc1O2`, for which the pIC50 in data set [1] is 5.92.

For the compound `CCc1ccccc1CN1CCC2(CCN(C(=O)CNC(C)=O)CC2)Oc2ccccc21`, the negative logarithm of the IC50 (pIC50) in data set [1] was 6.37.

In turn, `COc1ccccc1CN1CCC2(CCN(C(=O)CNC(C)=O)CC2)Oc2ccccc21` had a negative logarithm of the IC50 (pIC50) in data set [1] of 5.54.

`CC(=O)NCC(=O)N1CCC2(CC1)CCN(Cc1cccc(F)c1)c1ccccc1O2` showed a negative logarithm of the IC50 (pIC50) in data set [1] of less than 5.00.

On to `CC(=O)NCC(=O)N1CCC2(CC1)CCN(CCC(C)C)c1ccccc1O2`, for which the negative-log IC50 (pIC50) in data set [7] is 5.19.

As for `CC(=O)NCC(=O)N1CCC2(CC1)CCN(Cc1ccccc1)c1ccccc1O2`, the negative logarithm of the IC50 (pIC50) in data set [1] was 5.92.

For the compound `CC(=O)NCC(=O)N1CCC2(CC1)CCN(CC(C)C)c1ccccc1O2`, the pIC50 in data set [1] was less than 5.00.

In data set [1], `CCCN1CCC2(CCN(C(=O)CNC(C)=O)CC2)Oc2ccccc21` had a negative-log IC50 (pIC50) of less than 5.00.

Turning to `CC(=O)NCC(=O)N1CCC2(CC1)CCN(c1ccccc1)c1ccccc1O2`, in data set [1], the pIC50 was less than 5.00.

In data set [1], `CC(=O)NCC(=O)N1CCC2(CC1)CCN(CCc1ccccc1)c1ccccc1O2` had a negative-log IC50 (pIC50) of 5.80.

As for `COc1ccc(C(F)(F)F)c(C(=O)N2CCN(c3ccc(C(=O)NCCCc4ccccc4)cn3)CC2)c1`, the pIC50 in data set [1] was 7.00. This pIC50 lies 1.20 log units higher than the previous one.

Compound `O=C(O)Cn1nnc(-c2cc(N3CCC(Oc4ccccc4C(F)(F)F)CC3)no2)n1` gave a pIC50 in data set [1] of 8.52.

`O=C(CO)Nc1ccc2ncn(Cc3ccc(Cl)c(Cl)c3)c(=O)c2c1`: the pIC50 in data set [1] was 6.58.
